# Screening results as filed in PubChem.
# Redox H2O2 prof: compounds producing H2O2 with reducing agent – biochemical, NIH compound library profiling, artefact control for MLSCN library redox annotation, primary screen | AID 878, 2007 | DTT-dependent redox cycling H2O2, phenol red/HRP absorbance; 100% = 100 µM peroxide control, 0% = buffer | 200,000 compounds, 0.03% hits | activation, % at 10 µM;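 active = activation of at least 50% relative to the plate's high and low controls in the primary single-dose screen; inactive = activation below 50%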;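 also: compound incubated with DTT at 0.8 mM final as the reducing agent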
# MPTP block: mitochondrial permeability transition pore inhibitors, primary screen, biochemical, isolated mouse mitochondria, absorbance; Ca2+ swelling absorbance, 30 min; inhibition, % at 10 µM; 360,000 compounds, 1.4% hits;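 active = inhibition of 50% or more, scaled per plate between neutral and stimulator controls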;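 also: 0% = DMSO wells given calcium and 100% = 1 mM EGTA wells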
# Lmaj promast: Leishmania major promastigote growth inhibition, primary screen; Leishmania major promastigotes, resazurin fluorescence viability; inhibition, % at 10 µM; AID 1063, 2008; 200,000 compounds, 9% hits; in the data active = inhibition above about 50%;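 also: promastigotes grown with compound for 44 hours at 28 °C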
# T cruzi inh: inhibitors of intracellular T. cruzi growth, primary screen, luminescence, NIH3T3 host cells; T. cruzi beta-gal in NIH3T3, 90 h; AID 1885, 2009; 300,000 compounds, 1.4% hits; inhibition, % (concentration not given with the values);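 active = mean inhibition across valid replicates above about 55%, limit read from the data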;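 also: signal also drops with host cell toxicity which is not excluded here; 0% = plate median of DMSO wells and 100% = zero luminescence signal; higher percent means less beta-gal luminescence so fewer parasites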
#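 Read-out: Parasite load inhibition, % | Test system: Mouse NIH/3T3 fibroblasts infected with β-gal-expressing T. cruzi Tulahuen C4 | Amount: 5,000 cells/well | Medium: DMEM, 2% fetal bovine serum | Signal: GalScreen β-gal luminescence, detergent lysis, 60 min | Timing: 3 h attach, ≥90 h co-culture | Also added: Tulahuen C4 trypomastigotes, 5000/well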
# Lipid droplet: inhibitors of hepatocyte lipid droplet formation, primary screen, imaging, high-throughput imaging, BODIPY stain. AID 1656, 2009. AML12 mouse hepatocytes, oleate lipid droplets. inhibition, % at 6.5 µM. 240,000 compounds, 0.4% hits;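 active = lipid droplet intensity inhibited by at least 50%, with more than 500 cells counted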
#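 Assay system: AML12 mouse liver cells | Compound dosing: One dose, 6.5 µM compound | Read-out basis: Droplet intensity reduction, % inhibition | Measured by: Fluorescence imaging, 20x objective, two fields per well | Schedule: Overnight treatment with compound plus oleate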
# An asterisk follows results filed as active; / = not tested or not shown. The entries come from a sample that favours hits as a whole.
SMILES,Redox H2O2 prof,MPTP block,Lmaj promast,T cruzi inh,Lipid droplet
COC(=O)c1cc(C(=O)Nc2ccc(S(N)(=O)=O)cc2)cc([N+](=O)[O-])c1,-0.8,-1.3,60.5*,10.8,1.3
CCc1nc(N=Nc2c(O)[nH]c3ccccc23)c2c3c(sc2n1)CCC3,0.3,3.9,82.5*,-7.2,9.6
C#CCOc1ccc(/C=C2/C(=O)NN(c3ccc(F)cc3)C2=O)cc1OC,/,-0.1,/,11.7,/
CCOc1ccc(S(=O)(=O)NCCN2CCOCC2)c2ccccc12,1.8,2.4,95.9*,18.8,/
COc1ccc(C(=O)Nc2ccc(S(=O)(=O)N3CCCCC3C)cc2)c(OC)c1OC (stereo unspecified),-1.9,2.1,61.2*,3.3,/
N#CCCN1CCN(Cc2ccccc2)CCC1=O,/,-0.4,/,-3.8,0.7
Clc1cccc(Oc2ncc(CN3CCOCC3)s2)c1,1.1,2.0,61.8*,-0.9,/
O=C(c1cccc(Cl)c1)N1CCN(Cc2ccc3c(c2)OCO3)CC1,/,0.8,/,-6.4,3.4
Cc1cc(OCCn2ccnc2)ccc1C(C)C,-0.1,-0.2,97.2*,4.7,-3.7
CCOc1ccccc1NC(=O)C(OC(=O)c1cc(C)oc1C)c1ccccc1 (stereo unspecified),6.2,5.1,85.4*,39.3,10.5
Cc1cc(N/N=C2/CCCc3ccccc32)nc2ccccc12,-1.6,4.3,89.9*,51.5,-8.0
O=C(CSc1nc2ccccc2[nH]1)Nc1nc(-c2cccc(Br)c2)cs1,0.5,0.2,11.8,2.8,-1.8
CC(=O)N=Cc1c(C)c(C#N)c(=O)n(C)c1O,0.8,-1.4,-5.4,-10.2,3.3
Cc1ccc2nc(NC(=O)CN(C)S(=O)(=O)c3ccc(Br)s3)sc2c1,0.2,2.8,98.5*,47.0,-7.0
Cc1ccc(C)c(OCC(O)CN2CCCCC2C)c1 (stereo unspecified),0.0,-0.3,91.3*,10.1,/
COC(=O)c1cc2sccc2n1Cc1nc(-c2ccc(OC)cc2)oc1C,1.7,3.4,100.3*,30.0,/
O=C(Cn1c(=O)oc2cc(S(=O)(=O)N3CCCC3)ccc21)NC1CCCCC1,/,-0.9,/,-4.9,-4.1
CC(OC(=O)c1nc(Cl)ccc1Cl)C(=O)Nc1ccc2c(c1)OCCO2 (stereo unspecified),/,-0.5,/,-11.9,/
COc1ccc(/C=N\NC(=O)c2ccc(F)cc2)cc1COc1ccccc1C(N)=O,/,-1.4,/,-13.6,0.7
Cc1ccccc1Nc1c(-c2ccccn2)nc2ccccn12,-1.0,-0.6,100.4*,43.7,-0.5
Cc1ccccc1Cn1cccc1/C=C1/C(=N)N2C=CSC2=NC1=O,0.1,-19.7,10.4,-12.3,7.6
CCCNCc1cc(Br)ccc1OCC(=O)NCCc1ccccc1,-1.1,27.7,51.9*,5.1,-38.4
COc1ccccc1OCCNc1nc2c(c(=O)n(C)c(=O)n2C)n1C,1.3,0.0,7.1,-4.6,10.5
CN(C)S(=O)(=O)c1cc(NC(=O)COC(=O)c2ccc3c(c2)OCO3)ccc1Cl,0.5,-2.4,-6.8,/,2.0
Cc1cc(Cl)c(OCCCn2ccnc2)c(Br)c1,-0.2,3.3,17.4,45.5,-49.9
SMILES,Redox H2O2 prof,MPTP block,Lmaj promast,T cruzi inh,Lipid droplet
O=C(CN(Cc1ccc(Cl)cc1)S(=O)(=O)c1ccccc1)NCC1CCCO1 (stereo unspecified),/,-0.1,/,5.5,-11.6
COc1ccc(CN2CN(S(=O)(=O)c3ccccc3)c3nc4ccccc4nc32)cc1,/,0.8,/,30.4,-0.7
COc1ccc(C(=O)Nc2ccc(NC(=O)Cc3ccccc3)cn2)cc1,/,0.7,/,4.6,-8.0
Nc1cc(S(=O)(=O)N2CCCCC2)ccc1Oc1ccc(Cl)cc1,0.2,2.7,-7.2,24.2,-9.5
CCOc1ccccc1CN1CCN(S(C)(=O)=O)CC1,0.6,-0.9,82.1*,-7.2,3.3
CCOC(=O)C1=CCN(S(=O)(=O)c2ccccc2F)C1c1ccc(Cl)c(Cl)c1 (stereo unspecified),/,-0.1,/,/,/
COc1cc(CCC(C)=O)ccc1OC(=O)c1c(F)cccc1Cl,/,1.9,/,1.9,-17.0
CCN(CC)CCN1C(=O)C(=O)/C(=C(/O)c2ccc(OC(C)C)cc2)C1c1cccs1 (stereo unspecified),/,1.0,/,-5.8,3.6
CCOC(=O)C1CCN(Cc2cc(C(C)C)c(O)c(C(C)C)c2)CC1,-1.4,-0.8,58.5*,15.0,-20.4
COc1cc(/C=C/C(=O)NC(C)CCc2ccccc2)cc(OC)c1OC (stereo unspecified),-0.4,-0.3,35.0,0.2,5.2
